ChEMBL document CHEMBL3227978, “Azetidine derivatives of tricyclic antidepressant agents” (J Med Chem, 1979)

Test system: Mus musculus
Assay: Anticonvulsant activity in po dosed ICEM:CET (SPF Caw) mouse assessed as antagonism of pentylenetetrazole-induced flexor-extensor tonic convulsions administered via gavage 30 mins before pentylenetetrazole challenge
Format: functional
Details: not given
Summary of the method: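 Male mice, 18-22 g, dosed orally by gavage in 0.5% Methocel (0.1 mL/10 g), starting at a 50 mg/kg screening dose, then graded doses. Pentylenetetrazole 130 mg/kg ip given 30 min later. Ten mice per dose and for controls. Dose preventing flexor-extensor tonic convulsions in 50% of animals read from dose-response curves (ED50).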

Structure (SMILES)	ED50 [mg/kg]
CNC1CN(C2c3ccccc3COc3ccccc32)C1.O=C(O)/C=C/C(=O)O (single isomer, unassigned; (+))	14

Same assay, conditions: Mus musculus, ICEM:CET(SPF Caw), po; read-out: ED50

Structure (SMILES)	ED50 [mg/kg]
c1ccc2c(c1)CCc1ccccc1C2N1CC(N2CCOCC2)C1	46.9
CNC1CN(C2c3ccccc3C3(CC3)c3ccccc32)C1	18.5
CN(CC(=O)c1ccccc1)C1CN(C2c3ccccc3CCc3ccccc32)C1	46.8
CN(C)CCC=C1c2ccccc2CCc2ccccc21.Cl [AMITRIPTYLINE HYDROCHLORIDE]	8
CN(C)C1CN(C2c3ccccc3CCc3ccccc32)C1	21.5
CNCCN(C)C1c2ccccc2CCc2ccccc21	18
CN(C)C1CN(C2c3ccccc3CCc3ccc(Cl)cc32)C1 (stereo not drawn)	29.9
CC(=O)N(C)C1CN(C2c3ccccc3CCc3ccccc32)C1	28
C#CCN(CC#C)C1CN(C2c3ccccc3CCc3ccccc32)C1	38
CNC1CN(C2c3ccccc3CSc3ccc(Cl)cc32)C1 (stereo not drawn)	> 50
CN(C)C1CN(C2c3ccccc3CSc3ccc(Cl)cc32)C1 (stereo not drawn)	50
CNC1CN(C2c3ccccc3CSc3ccc(OC)cc32)C1 (stereo not drawn)	> 50
CC(C)NC1CN(C2c3ccccc3COc3ccccc32)C1 (stereo not drawn)	27
CNC1CN(C2c3ccccc3CCc3ccc(OC)cc32)C1 (stereo not drawn)	> 50
CC(C)(C)NC1CN(C2c3ccccc3CCc3ccccc32)C1	28.7
c1ccc(CNC2CN(C3c4ccccc4CCc4ccccc43)C2)cc1	> 50
CNC1CN(C2c3ccccc3CSc3ccccc32)C1 (stereo not drawn)	14.7
CC(C)NC1CN(C2c3ccccc3CCc3ccccc32)C1	23.3
CNCC1CN(C2c3ccccc3CCc3ccccc32)C1	> 50
NC1CN(C2c3ccccc3CCc3ccccc32)C1	17
CN(C)C1CN(C2c3ccccc3COc3ccc(Cl)cc32)C1 (stereo not drawn)	> 50
CNC1CN(C2c3ccccc3COc3ccc(OC)cc32)C1 (stereo not drawn)	45.8
CC(Cc1ccccc1)NC1CN(C2c3ccccc3CCc3ccccc32)C1 (stereo not drawn)	> 50
CNC1(C)CN(C2c3ccccc3CCc3ccccc32)C1	44.6
CNC1CN(C2c3ccccc3CCc3ccc(Cl)cc32)C1 (stereo not drawn)	27.9
c1ccc2c(c1)CCc1ccccc1C2N1CC(n2ccnc2)C1	17.7

Test system: not listed separately
Assay: Orientative acute toxicity in po dosed ICEM:CET (SPF Caw) mouse administered via gavage measured for 60 mins after drug dosing by Irwin's test
Format: organism-based
Details: ICEM:CET (SPF Caw), in vivo
Summary of the method: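 Male ICEM:CET (SPF Caw) mice, 18-22 g. Oral gavage, suspended or dissolved in 0.5% Methocel at 0.1 mL/10 g body weight. Doses of at least 25, 50, 100, 200, 400 and 800 mg/kg, four animals per dose. Animals were observed closely for 60 min after dosing during Irwin's symptomatologic test, and an approximate LD50 was estimated.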

Structure (SMILES)	LD50 at 1 h [mg/kg]
c1ccc2c(c1)CCc1ccccc1C2N1CC(N2CCOCC2)C1	> 800
CNC1CN(C2c3ccccc3C3(CC3)c3ccccc32)C1	200
CN(CC(=O)c1ccccc1)C1CN(C2c3ccccc3CCc3ccccc32)C1	> 800
CN(C)CCC=C1c2ccccc2CCc2ccccc21.Cl [AMITRIPTYLINE HYDROCHLORIDE]	100
CN(C)C1CN(C2c3ccccc3CCc3ccccc32)C1	400
CNCCN(C)C1c2ccccc2CCc2ccccc21	200
CN(C)C1CN(C2c3ccccc3CCc3ccc(Cl)cc32)C1 (stereo not drawn)	400
CC(=O)N(C)C1CN(C2c3ccccc3CCc3ccccc32)C1	400
C#CCN(CC#C)C1CN(C2c3ccccc3CCc3ccccc32)C1	> 800
CNC1CN(C2c3ccccc3CSc3ccc(Cl)cc32)C1 (stereo not drawn)	400
CN(C)C1CN(C2c3ccccc3CSc3ccc(Cl)cc32)C1 (stereo not drawn)	400
CNC1CN(C2c3ccccc3CSc3ccc(OC)cc32)C1 (stereo not drawn)	400
CC(C)NC1CN(C2c3ccccc3COc3ccccc32)C1 (stereo not drawn)	200
CNC1CN(C2c3ccccc3CCc3ccc(OC)cc32)C1 (stereo not drawn)	200
CC(C)(C)NC1CN(C2c3ccccc3CCc3ccccc32)C1	400
c1ccc(CNC2CN(C3c4ccccc4CCc4ccccc43)C2)cc1	800
CNC1CN(C2c3ccccc3CSc3ccccc32)C1 (stereo not drawn)	200
CC(C)NC1CN(C2c3ccccc3CCc3ccccc32)C1	200
CNCC1CN(C2c3ccccc3CCc3ccccc32)C1	200
NC1CN(C2c3ccccc3CCc3ccccc32)C1	200
CN(C)C1CN(C2c3ccccc3COc3ccc(Cl)cc32)C1 (stereo not drawn)	100
CNC1CN(C2c3ccccc3COc3ccc(OC)cc32)C1 (stereo not drawn)	200
CC(Cc1ccccc1)NC1CN(C2c3ccccc3CCc3ccccc32)C1 (stereo not drawn)	> 800
CNC1(C)CN(C2c3ccccc3CCc3ccccc32)C1	200
CNC1CN(C2c3ccccc3CCc3ccc(Cl)cc32)C1 (stereo not drawn)	400
c1ccc2c(c1)CCc1ccccc1C2N1CC(n2ccnc2)C1	200
CNC1CN(C2c3ccccc3COc3ccccc32)C1.O=C(O)/C=C/C(=O)O (single isomer, unassigned; (+))	200

Test system: Mus musculus
Assay: Antidepressant activity in po dosed ICEM:CET (SPF Caw) mouse assessed as antagonism of reserpine-induced blepharospasm administered via gavage 30 mins before reserpine challenge measured 1 hr after reserpine treatment
Format: functional
Details: Mus musculus, ICEM:CET(SPF Caw), po; read-out: ED50
Summary of the method: (§1)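 Groups of ten male mice (18-22 g), fasted 9 h with water until 2 h pre-test. Oral gavage in 0.5% Methocel at doses below the 25 mg/kg screen, 30 min before reserpine 2.5 mg/kg ip. Blepharospasm scored blind at 1 h, rectal temperature at 4 h. ED50 estimated by eye-fit linear plots on semilogarithmic paper.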

Structure (SMILES)	ED50 [mg/kg]
c1ccc2c(c1)CCc1ccccc1C2N1CC(N2CCOCC2)C1	17
CNC1CN(C2c3ccccc3C3(CC3)c3ccccc32)C1	4.4
CN(CC(=O)c1ccccc1)C1CN(C2c3ccccc3CCc3ccccc32)C1	15
CN(C)CCC=C1c2ccccc2CCc2ccccc21.Cl [AMITRIPTYLINE HYDROCHLORIDE]	1.3
CN(C)C1CN(C2c3ccccc3CCc3ccccc32)C1	7
CNCCN(C)C1c2ccccc2CCc2ccccc21	> 25
CN(C)C1CN(C2c3ccccc3CCc3ccc(Cl)cc32)C1 (stereo not drawn)	12.5
CC(=O)N(C)C1CN(C2c3ccccc3CCc3ccccc32)C1	> 25
C#CCN(CC#C)C1CN(C2c3ccccc3CCc3ccccc32)C1	> 25
CNC1CN(C2c3ccccc3CSc3ccc(Cl)cc32)C1 (stereo not drawn)	> 25
CN(C)C1CN(C2c3ccccc3CSc3ccc(Cl)cc32)C1 (stereo not drawn)	> 25
CNC1CN(C2c3ccccc3CSc3ccc(OC)cc32)C1 (stereo not drawn)	21.8
CC(C)NC1CN(C2c3ccccc3COc3ccccc32)C1 (stereo not drawn)	3.9
CNC1CN(C2c3ccccc3CCc3ccc(OC)cc32)C1 (stereo not drawn)	14
CC(C)(C)NC1CN(C2c3ccccc3CCc3ccccc32)C1	> 25
c1ccc(CNC2CN(C3c4ccccc4CCc4ccccc43)C2)cc1	12
CNC1CN(C2c3ccccc3CSc3ccccc32)C1 (stereo not drawn)	12
CC(C)NC1CN(C2c3ccccc3CCc3ccccc32)C1	6.5
CNCC1CN(C2c3ccccc3CCc3ccccc32)C1	> 25
NC1CN(C2c3ccccc3CCc3ccccc32)C1	5
CN(C)C1CN(C2c3ccccc3COc3ccc(Cl)cc32)C1 (stereo not drawn)	> 25
CNC1CN(C2c3ccccc3COc3ccc(OC)cc32)C1 (stereo not drawn)	> 25
CC(Cc1ccccc1)NC1CN(C2c3ccccc3CCc3ccccc32)C1 (stereo not drawn)	> 25
CNC1(C)CN(C2c3ccccc3CCc3ccccc32)C1	> 25
CNC1CN(C2c3ccccc3CCc3ccc(Cl)cc32)C1 (stereo not drawn)	> 25
c1ccc2c(c1)CCc1ccccc1C2N1CC(n2ccnc2)C1	> 25
CNC1CN(C2c3ccccc3COc3ccccc32)C1.O=C(O)/C=C/C(=O)O (single isomer, unassigned; (+))	1

Test system: Mus musculus
Assay: Antidepressant activity in po dosed ICEM:CET (SPF Caw) mouse assessed as antagonism of reserpine-induced hypothermia administered via gavage 30 mins before reserpine challenge measured 4 hrs after reserpine treatment
Format: functional
Details: not given
Summary of the method: as §1

Structure (SMILES)	ED50 [mg/kg]
CNC1CN(C2c3ccccc3COc3ccccc32)C1.O=C(O)/C=C/C(=O)O (single isomer, unassigned; (+))	4.9

Same assay, conditions: Mus musculus, ICEM:CET(SPF Caw), po; read-out: ED50

Structure (SMILES)	ED50 [mg/kg]
c1ccc2c(c1)CCc1ccccc1C2N1CC(N2CCOCC2)C1	> 25
CNC1CN(C2c3ccccc3C3(CC3)c3ccccc32)C1	11.4
CN(CC(=O)c1ccccc1)C1CN(C2c3ccccc3CCc3ccccc32)C1	> 25
CN(C)CCC=C1c2ccccc2CCc2ccccc21.Cl [AMITRIPTYLINE HYDROCHLORIDE]	6.6
CN(C)C1CN(C2c3ccccc3CCc3ccccc32)C1	12.5
CNCCN(C)C1c2ccccc2CCc2ccccc21	> 25
CN(C)C1CN(C2c3ccccc3CCc3ccc(Cl)cc32)C1 (stereo not drawn)	8.6
CC(=O)N(C)C1CN(C2c3ccccc3CCc3ccccc32)C1	> 25
C#CCN(CC#C)C1CN(C2c3ccccc3CCc3ccccc32)C1	21
CNC1CN(C2c3ccccc3CSc3ccc(Cl)cc32)C1 (stereo not drawn)	> 25
CN(C)C1CN(C2c3ccccc3CSc3ccc(Cl)cc32)C1 (stereo not drawn)	> 25
CNC1CN(C2c3ccccc3CSc3ccc(OC)cc32)C1 (stereo not drawn)	> 25
CC(C)NC1CN(C2c3ccccc3COc3ccccc32)C1 (stereo not drawn)	24.5
CNC1CN(C2c3ccccc3CCc3ccc(OC)cc32)C1 (stereo not drawn)	> 25
CC(C)(C)NC1CN(C2c3ccccc3CCc3ccccc32)C1	> 25
c1ccc(CNC2CN(C3c4ccccc4CCc4ccccc43)C2)cc1	> 25
CNC1CN(C2c3ccccc3CSc3ccccc32)C1 (stereo not drawn)	> 25
CC(C)NC1CN(C2c3ccccc3CCc3ccccc32)C1	8.5
CNCC1CN(C2c3ccccc3CCc3ccccc32)C1	> 25
NC1CN(C2c3ccccc3CCc3ccccc32)C1	12
CN(C)C1CN(C2c3ccccc3COc3ccc(Cl)cc32)C1 (stereo not drawn)	> 25
CNC1CN(C2c3ccccc3COc3ccc(OC)cc32)C1 (stereo not drawn)	> 25
CC(Cc1ccccc1)NC1CN(C2c3ccccc3CCc3ccccc32)C1 (stereo not drawn)	> 25
CNC1(C)CN(C2c3ccccc3CCc3ccccc32)C1	> 25
CNC1CN(C2c3ccccc3CCc3ccc(Cl)cc32)C1 (stereo not drawn)	> 25
c1ccc2c(c1)CCc1ccccc1C2N1CC(n2ccnc2)C1	> 25
